Data on 1 compound can be found in ChEMBL document CHEMBL1828538, “Synthesis and pharmacological evaluation of indole-based sigma receptor ligands” (Eur J Med Chem, 2011).

SMILES strings stand for the structures. Active and inactive are the calls of the source. No cut-off for these calls is given here.

The nature of test [1]: Displacement of radioligand from adrenergic alpha1 receptor assessed as 50% receptor inhibition at 10^-7 M. An outline of the steps:
(§1)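 Part of a contracted (NovaScreen) panel of 64 radioligand/enzyme assays, with the test compound run at 10⁻⁵ M and 10⁻⁷ M. Each assay was scored by whether radioligand displacement exceeded 50% at each concentration.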

Test [2] is described as follows: Displacement of radioligand from adrenergic beta1 receptor assessed as 50% receptor inhibition at 10^-5 M. The method, boiled down:
as §1

Test [3] is described as follows: Displacement of radioligand from adrenergic alpha1 receptor assessed as 50% receptor inhibition at 10^-5 M. An outline of the steps:
as §1

For test [4], the target named is T1, Muscarinic acetylcholine receptor M1 (Homo sapiens) (UniProt P11229).
T1 sequence (whole entry): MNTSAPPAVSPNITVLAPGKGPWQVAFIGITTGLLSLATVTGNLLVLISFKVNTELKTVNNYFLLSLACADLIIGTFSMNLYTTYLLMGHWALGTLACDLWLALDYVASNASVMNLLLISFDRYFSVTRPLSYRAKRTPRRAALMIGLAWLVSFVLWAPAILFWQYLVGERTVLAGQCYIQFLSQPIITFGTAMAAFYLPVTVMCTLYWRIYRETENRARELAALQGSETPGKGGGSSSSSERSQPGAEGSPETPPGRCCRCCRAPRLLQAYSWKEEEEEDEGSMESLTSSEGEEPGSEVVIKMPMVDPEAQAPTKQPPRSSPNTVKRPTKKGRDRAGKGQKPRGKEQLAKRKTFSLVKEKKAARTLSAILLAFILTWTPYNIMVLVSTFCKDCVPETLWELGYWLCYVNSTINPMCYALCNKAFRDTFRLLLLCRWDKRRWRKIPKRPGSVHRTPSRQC
The experiment in a line: Displacement of radioligand from muscarinic M1 receptor assessed as 50% receptor inhibition at 10^-7 M. The method, boiled down:
as §1

In test [5] the target is D(3) dopamine receptor (Homo sapiens, UniProt P35462). The test is described as follows: Displacement of [3H]YM-09151-2 from human D3 receptor expressed in CHO cells. It counts as cell-based. The method, boiled down:
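CHOp-D2 or CHOp-D3 cells were labelled with 0.2–0.5 nM [3H]YM-09151-2, and nonspecific binding was set with 1 μM chlorpromazine. Ki was from standard competition conditions, as mean ± SEM of replicate assays.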
Background: Loss of bound radioactivity is the signal in a displacement assay; it reports binding, not function.

Sequence of D(3) dopamine receptor (P35462 whole entry): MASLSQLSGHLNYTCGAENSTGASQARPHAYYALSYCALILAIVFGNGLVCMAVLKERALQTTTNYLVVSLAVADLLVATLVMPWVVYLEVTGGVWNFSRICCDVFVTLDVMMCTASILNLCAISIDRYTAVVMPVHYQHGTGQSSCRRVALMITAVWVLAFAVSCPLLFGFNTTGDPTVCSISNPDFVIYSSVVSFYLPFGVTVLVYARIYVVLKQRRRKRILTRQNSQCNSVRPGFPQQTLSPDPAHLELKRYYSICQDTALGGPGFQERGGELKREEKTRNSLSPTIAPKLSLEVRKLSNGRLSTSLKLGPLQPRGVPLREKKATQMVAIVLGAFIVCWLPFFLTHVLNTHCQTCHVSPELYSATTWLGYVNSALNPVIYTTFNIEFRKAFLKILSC

As a reminder, the Ki is a measure of affinity in units of concentration, obtained from inhibition or displacement. The low end stands for higher affinity, the high end for lower affinity. As for `COc1cc2c(cc1OC)CN(CCCCn1cc(-c3ccc(F)cc3)c3ccccc31)CC2`, the inhibition result in test [1] and in test [4] was “inactive” in each case. The inhibition result in test [2] and in test [3] was “Active” in each case. In addition, the Ki in test [5] was 544 nM.
